Source: ChEMBL document CHEMBL4480426, “Novel multi-target directed ligands based on annelated xanthine scaffold with aromatic substituents acting on adenosine receptor and monoamine oxidase B. Synthesis, in vitro and in silico studies” (Bioorg Med Chem, 2019)

What was measured:
Adenosine receptor A1 [1] = target: T1, Adenosine receptor A1 (Rattus norvegicus, UniProt P25099); experiment: Displacement of [3H]CCPA from adenosine A1 receptor in rat brain cortical membranes; type: cell membranes
T1 sequence (P25099 whole entry): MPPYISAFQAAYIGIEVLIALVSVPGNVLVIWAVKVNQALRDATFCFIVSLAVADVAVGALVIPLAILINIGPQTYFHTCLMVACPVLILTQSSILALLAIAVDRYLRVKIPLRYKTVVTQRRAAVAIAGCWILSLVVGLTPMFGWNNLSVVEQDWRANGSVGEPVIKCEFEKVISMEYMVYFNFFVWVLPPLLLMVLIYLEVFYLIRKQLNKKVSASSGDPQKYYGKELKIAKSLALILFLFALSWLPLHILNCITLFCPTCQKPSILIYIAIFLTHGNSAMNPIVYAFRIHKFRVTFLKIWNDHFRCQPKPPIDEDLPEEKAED

Adenosine receptor A2a = Adenosine receptor A2a (Homo sapiens, UniProt P29274); experiment: Displacement of [3H]MSX2 from recombinant human adenosine A2a receptor expressed in HEK293 cells; type: cell-based
Adenosine receptor A2a, sequence (P29274 whole entry): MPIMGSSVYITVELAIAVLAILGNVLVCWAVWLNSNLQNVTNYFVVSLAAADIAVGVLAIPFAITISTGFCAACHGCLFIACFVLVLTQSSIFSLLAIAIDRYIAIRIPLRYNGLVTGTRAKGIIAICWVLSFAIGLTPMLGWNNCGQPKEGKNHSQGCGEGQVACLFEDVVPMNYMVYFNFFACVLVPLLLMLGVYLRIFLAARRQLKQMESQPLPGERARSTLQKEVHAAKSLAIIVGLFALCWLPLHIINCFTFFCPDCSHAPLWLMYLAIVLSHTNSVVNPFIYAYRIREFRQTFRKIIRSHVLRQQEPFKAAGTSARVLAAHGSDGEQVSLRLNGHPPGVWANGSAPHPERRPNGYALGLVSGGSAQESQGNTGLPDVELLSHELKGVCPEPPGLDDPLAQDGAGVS

Adenosine receptor A2b = target: T2, Adenosine receptor A2b (Homo sapiens, UniProt P29275); experiment: Displacement of [3H]PSB603 from recombinant human adenosine A2b receptor expressed in HEK293 cells; type: cell-based
T2 sequence (P29275 whole entry): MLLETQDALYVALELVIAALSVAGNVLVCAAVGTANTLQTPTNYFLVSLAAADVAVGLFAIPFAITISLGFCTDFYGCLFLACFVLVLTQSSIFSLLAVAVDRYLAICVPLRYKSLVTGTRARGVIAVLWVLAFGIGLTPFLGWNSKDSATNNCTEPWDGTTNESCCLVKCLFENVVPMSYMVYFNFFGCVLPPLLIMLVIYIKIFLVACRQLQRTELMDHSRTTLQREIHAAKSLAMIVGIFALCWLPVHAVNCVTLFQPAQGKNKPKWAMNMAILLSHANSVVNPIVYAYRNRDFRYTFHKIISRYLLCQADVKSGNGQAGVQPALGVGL

Adenosine receptor A3 = target: T3, Adenosine receptor A3 (Homo sapiens, UniProt P0DMS8); experiment: Displacement of [3H]PSB11 from recombinant human adenosine A3 receptor expressed in CHO cells; type: cell-based
T3 sequence (P0DMS8 whole entry): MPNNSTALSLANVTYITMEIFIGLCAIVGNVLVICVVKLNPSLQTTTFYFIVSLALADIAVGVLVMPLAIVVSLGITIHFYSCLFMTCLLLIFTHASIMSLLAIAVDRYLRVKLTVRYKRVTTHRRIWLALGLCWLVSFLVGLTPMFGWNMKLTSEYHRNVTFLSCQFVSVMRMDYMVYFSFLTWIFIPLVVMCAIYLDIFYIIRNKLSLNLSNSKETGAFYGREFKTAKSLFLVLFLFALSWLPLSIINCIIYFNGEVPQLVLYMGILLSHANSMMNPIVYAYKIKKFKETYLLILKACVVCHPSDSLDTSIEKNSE

[2] = target: T4, Amine oxidase [flavin-containing] A (Homo sapiens, UniProt P21397); experiment: Inhibition of recombinant human MAOA expressed in baculovirus infected BTI insect cells using p-tyramine as substrate preincubated for 30 mins followed by substrate addition and measured over 45 mins by horseradish peroxidase-Amplex Red-coupled fluorometric assay
T4 sequence (P21397 whole entry): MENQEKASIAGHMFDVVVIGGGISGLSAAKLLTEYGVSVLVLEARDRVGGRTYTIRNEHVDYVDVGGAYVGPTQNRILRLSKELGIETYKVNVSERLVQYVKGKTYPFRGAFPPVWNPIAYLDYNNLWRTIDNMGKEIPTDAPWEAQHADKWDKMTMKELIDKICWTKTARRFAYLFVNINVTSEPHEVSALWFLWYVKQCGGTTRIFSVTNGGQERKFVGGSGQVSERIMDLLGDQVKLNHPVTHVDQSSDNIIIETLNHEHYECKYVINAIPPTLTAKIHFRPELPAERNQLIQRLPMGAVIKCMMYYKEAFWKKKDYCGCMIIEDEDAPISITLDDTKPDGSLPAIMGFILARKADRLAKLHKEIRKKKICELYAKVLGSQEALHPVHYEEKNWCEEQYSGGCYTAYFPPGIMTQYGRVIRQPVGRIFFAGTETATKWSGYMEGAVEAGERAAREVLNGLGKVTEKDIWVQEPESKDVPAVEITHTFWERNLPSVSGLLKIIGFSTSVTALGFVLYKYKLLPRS
Outline: (§1)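 Human recombinant MAO-A or MAO-B enzyme. Activity detected fluorometrically with the Amplex Red monoamine oxidase assay.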

[3] = target: T5, Amine oxidase [flavin-containing] B (Homo sapiens, UniProt P27338); experiment: Inhibition of recombinant human MAOB expressed in baculovirus infected BTI insect cells using p-tyramine as substrate preincubated for 30 mins followed by substrate addition and measured over 45 mins by horseradish peroxidase-Amplex Red-coupled fluorometric assay; outline: as §1
T5 sequence (P27338 whole entry): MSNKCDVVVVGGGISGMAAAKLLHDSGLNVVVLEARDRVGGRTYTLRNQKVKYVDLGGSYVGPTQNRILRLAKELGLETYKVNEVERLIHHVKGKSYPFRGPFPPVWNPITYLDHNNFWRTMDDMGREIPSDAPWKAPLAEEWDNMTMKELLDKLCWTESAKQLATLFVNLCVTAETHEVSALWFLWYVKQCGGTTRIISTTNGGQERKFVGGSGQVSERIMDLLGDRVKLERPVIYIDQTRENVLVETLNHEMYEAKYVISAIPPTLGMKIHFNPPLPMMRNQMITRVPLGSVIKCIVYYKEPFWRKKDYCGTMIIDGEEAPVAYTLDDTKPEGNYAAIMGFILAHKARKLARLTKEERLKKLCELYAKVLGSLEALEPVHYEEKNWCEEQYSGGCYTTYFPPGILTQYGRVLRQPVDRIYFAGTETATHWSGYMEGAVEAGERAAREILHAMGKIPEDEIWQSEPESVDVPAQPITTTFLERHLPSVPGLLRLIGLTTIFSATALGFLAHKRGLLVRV

[4] = target: T4, Amine oxidase [flavin-containing] A; experiment: Inhibition of recombinant human MAOA expressed in baculovirus infected BTI insect cells at 1 to 100 uM using p-tyramine as substrate preincubated for 30 mins followed by substrate addition and measured over 45 mins by horseradish peroxidase-Amplex Red-coupled fluorometric assay relative to control; details: 0.75 h; outline: as §1
Adenosine receptor A1 [5] = target: T6, Adenosine receptor A1 (Homo sapiens, UniProt P30542); experiment: Displacement of [3H]CCPA from recombinant human adenosine A1 receptor expressed in CHO cells; type: cell-based
T6 sequence (P30542 whole entry): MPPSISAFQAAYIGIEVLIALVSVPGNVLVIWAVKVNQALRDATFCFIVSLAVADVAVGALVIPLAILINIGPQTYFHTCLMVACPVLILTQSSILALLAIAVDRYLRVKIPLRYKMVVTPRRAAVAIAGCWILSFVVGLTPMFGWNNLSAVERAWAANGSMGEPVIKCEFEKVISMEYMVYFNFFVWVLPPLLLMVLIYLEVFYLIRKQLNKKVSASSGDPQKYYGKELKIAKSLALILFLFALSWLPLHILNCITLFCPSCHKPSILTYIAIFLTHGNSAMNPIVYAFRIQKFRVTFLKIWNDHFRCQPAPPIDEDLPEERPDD

[6] = target: T7, Adenosine receptor A1 (Homo sapiens) (UniProt P30542); experiment: Displacement of [3H]CCPA from recombinant human adenosine A1 receptor expressed in CHO cells at 1 uM relative to control; type: cell-based
T7 sequence (whole entry): T6 sequence (P30542 whole entry)
Outline: (§2)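 Purchased membranes of CHO cells expressing human A1 ([3H]CCPA) or human A3 ([3H]PSB-11). A single high compound concentration is screened first; for potent compounds, full inhibition curves spanning 3 orders of magnitude. At least three independent experiments.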

[7] = target: T8, Adenosine receptor A2b (Homo sapiens) (UniProt P29275); experiment: Displacement of [3H]PSB603 from recombinant human adenosine A2b receptor expressed in HEK293 cells at 1 uM relative to control; type: cell-based
T8 sequence (whole entry): T2 sequence (P29275 whole entry)
Outline: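 Purchased membranes of HEK cells expressing human A2A ([3H]MSX-2) or human A2B ([3H]PSB-603). A single high compound concentration is screened first; for potent compounds, full inhibition curves spanning 3 orders of magnitude. At least three independent experiments.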

[8] = target: T9, Adenosine receptor A3 (Homo sapiens) (UniProt P0DMS8); experiment: Displacement of [3H]PSB11 from recombinant human adenosine A3 receptor expressed in CHO cells at 1 uM relative to control; type: cell-based; outline: as §2
T9 sequence (whole entry): T3 sequence (P0DMS8 whole entry)

SMILES	Ki (Adenosine receptor A1 [1]) [nM]	Ki (Adenosine receptor A2a) [nM]	Ki (Adenosine receptor A2b) [nM]	Ki (Adenosine receptor A3) [nM]	IC50 [2] [nM]	IC50 [3] [nM]	inhibition (INH) [4] [%]	Ki (Adenosine receptor A1 [5]) [nM]	inhibition [6] [%]	inhibition [7] [%]	inhibition [8] [%]
COc1ccccc1CN1CCn2c1nc1c2c(=O)n(C)c(=O)n1C	–	784	> 1000	> 1000	> 1000	111000	7	> 1000	30	3	15
COc1ccc(CN2CCCn3c2nc2c3c(=O)n(C)c(=O)n2C)cc1Cl	> 1000	8000	> 1000	> 1000	> 100000	407	38	–	–	–	–
Cn1c(=O)c2c(nc3n2CCCN3Cc2ccccc2F)n(C)c1=O	1780	1210	> 1000	> 1000	> 1000	583	-1	–	–	–	–
Cn1c(=O)c2c(nc3n2CCCN3Cc2cc(Br)ccc2F)n(C)c1=O	486	> 1000	> 1000	> 1000	–	1180	–	–	–	–	–
Cn1c(=O)c2c(nc3n2CCCN3Cc2cc(C(F)(F)F)ccc2Cl)n(C)c1=O	931	> 1000	> 1000	> 1000	–	1070	–	–	–	–	–
Cn1c(=O)c2c(nc3n2CCCN3Cc2cc(Cl)ccc2Cl)n(C)c1=O	3020	> 1000	> 1000	> 1000	–	758	–	–	–	–	–
Cn1c(=O)c2c(nc3n2CCN3Cc2ccccc2Br)n(C)c1=O	–	887	> 1000	> 1000	> 1000	991	13	> 1000	24	21	37
Cn1c(=O)c2c(nc3n2CCCN3Cc2ccc(Br)cc2F)n(C)c1=O	4130	> 1000	> 1000	> 1000	> 1000	426	-2	–	–	–	–
Cn1c(=O)c2c(nc3n2CCCN3Cc2ccc(F)cc2Cl)n(C)c1=O	> 1000	> 1000	> 1000	> 1000	–	411	–	–	–	–	–
COc1ccc(Cl)c(CN2CCCn3c2nc2c3c(=O)n(C)c(=O)n2C)c1F	927	627	–	–	> 100000	840	16	–	–	–	–
Cn1c(=O)c2c(nc3n2CCCN3Cc2ccc(C(C)(C)C)cc2)n(C)c1=O	–	–	–	–	–	1350	–	–	–	–	–

Further lines, results first:

Ki (Adenosine receptor A1 [1]) [nM]	Ki (Adenosine receptor A2a) [nM]	Ki (Adenosine receptor A2b) [nM]	Ki (Adenosine receptor A3) [nM]	IC50 [2] [nM]	IC50 [3] [nM]	inhibition (INH) [4] [%]	Ki (Adenosine receptor A1 [5]) [nM]	inhibition [6] [%]	inhibition [7] [%]	inhibition [8] [%]	SMILES
> 1000	> 1000	> 1000	> 1000	> 100000	264	9	–	–	–	–	Cn1c(=O)c2c(nc3n2CCCN3Cc2ccc(Cl)c(F)c2)n(C)c1=O
4900	8910	> 1000	> 1000	> 1000	377	2	–	–	–	–	Cn1c(=O)c2c(nc3n2CCCN3Cc2ccc(Cl)cc2F)n(C)c1=O
1910	> 1000	> 1000	> 1000	> 100000	313	17	–	–	–	–	Cc1cccc(CN2CCCn3c2nc2c3c(=O)n(C)c(=O)n2C)c1
–	767	> 1000	> 1000	> 1000	275	3	> 1000	21	43	42	Cn1c(=O)c2c(nc3n2CCCCN3Cc2ccccc2Br)n(C)c1=O
–	> 1000	> 1000	> 1000	> 1000	171	-6	> 1000	23	43	20	Cn1c(=O)c2c(nc3n2CCCCN3Cc2ccc(F)c(Br)c2)n(C)c1=O
–	> 1000	> 1000	> 1000	> 1000	371	6	651	–	41	26	Cn1c(=O)c2c(nc3n2CCCCN3Cc2cccc(Br)c2)n(C)c1=O
4360	8270	> 1000	> 1000	> 1000	346	1	–	–	–	–	Cn1c(=O)c2c(nc3n2CCCN3Cc2ccc(F)c(Br)c2)n(C)c1=O
> 1000	> 1000	> 1000	> 1000	> 1000	310	2	–	–	–	–	Cn1c(=O)c2c(nc3n2CCCN3Cc2ccc(Cl)c(C(F)(F)F)c2)n(C)c1=O
965	1700	> 1000	> 1000	> 1000	396	-1	–	–	–	–	Cn1c(=O)c2c(nc3n2CCCN3Cc2cccc(Br)c2)n(C)c1=O
